Reference: ChEMBL document CHEMBL4411279, “Synthesis of new chalcone-based homoserine lactones and their antiproliferative activity evaluation” (Eur J Med Chem, 2019)
Activity calls are given as the source filed them. The calls are words filed in the database; no cut-off is given here.

Tests used:
DU-145 [1] = experiment: Growth inhibition of human DU145 cells at 2.5 uM after 24 to 48 hrs by MTT assay; assay type: functional, cell-based
In short: (§1)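 DU145 growth inhibition measured by MTT; time course at 24, 48 and 72 h; combination arm used recombinant TRAIL at 100 ng/mL together with compound (2.5 or 5.0 µM); mean ± SD, experiment repeated three times, Student's t test.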

DU-145 [2] = experiment: Induction of apoptosis in human DU145 cells assessed as cell rounding at 5 uM after 24 hrs in presence of TRAIL by Hoechst 33258 staining-based fluorescence microscopic analysis; assay type: functional
In short: (§2)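 DU145 seeded 1×10^5/well, adhered overnight, treated 24 h with compound alone or combined with TRAIL; stained with Hoechst 33258 for 30 min in the dark; nuclear morphology examined by fluorescence microscopy.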

DU-145 [3] = experiment: Induction of apoptosis in human DU145 cells assessed as formation of apoptotic bodies at 5 uM after 24 hrs by Hoechst 33258 staining-based fluorescence microscopic analysis; assay type: functional, cell-based; in short: as §2
DU-145 [4] = experiment: Induction of apoptosis in human DU145 cells assessed as cell rounding at 5 uM after 24 hrs by Hoechst 33258 staining-based fluorescence microscopic analysis; assay type: functional; in short: as §2
PC-3 = experiment: Antiproliferative activity against human PC3 cells after 72 hrs by MTT assay; assay type: functional, cell-based; conditions: PC-3, 72 h
In short: (§3)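 Cells seeded 3,000/well, after 24 h medium replaced with compound at 64, 32, 16, 8, 4, 2, 1, 0.5 µM; 72 h exposure, MTT read-out at 570 nm; IC50 given as mean ± SD.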

DU-145 [5] = experiment: Induction of apoptosis in human DU145 cells assessed as necrotic cells at 5 uM after 24 hrs in presence of TRAIL by Annexin V-FITC/propidium iodide staining-based high content screening assay (reference value: 1.6%); assay type: functional
In short: (§4)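 DU145 seeded 3×10^5/well, grown 24 h, treated 24 h with compound alone or plus TRAIL; harvested, stained with Annexin V-FITC/PI per kit protocol, quantified by high content screening; mean ± SD of three experiments.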

DU-145 [6] = experiment: Antiproliferative activity against human DU145 cells after 72 hrs by MTT assay; assay type: functional, cell-based; conditions: DU-145, 72 h; in short: as §3
DU-145 [7] = experiment: Induction of apoptosis in human DU145 cells assessed as early apoptotic cells at 5 uM after 24 hrs by Annexin V-FITC/propidium iodide staining-based high content screening assay (reference value: 0.3%); assay type: functional; in short: as §4
DU-145 [8] = experiment: Induction of apoptosis in human DU145 cells assessed as increase in caspase-3/7 activity at 5 uM after 24 hrs in presence of TRAIL by Caspase-Glo 3/7 assay relative to control; assay type: functional
In short: (§5)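 DU145 treated 24 h with compound alone or with TRAIL (100 ng/mL); caspase-3/7 activity measured by Caspase-Glo 3/7 luminescent protocol relative to untreated control; three independent experiments, mean ± SD, Student's t test.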

DU-145 [9] = experiment: Growth inhibition of human DU145 cells at 2.5 uM after 72 hrs in presence of TRAIL by MTT assay relative to control; assay type: functional; conditions: DU-145, 72 h, read-out: GI; in short: as §1
DU-145 [10] = experiment: Induction of apoptosis in human DU145 cells assessed as viable cells at 5 uM after 24 hrs by Annexin V-FITC/propidium iodide staining-based high content screening assay (reference value: 97.9%); assay type: functional; conditions: DU-145, 24 h, read-out: Activity; in short: as §4
MCF7 = experiment: Antiproliferative activity against human MCF7 cells after 72 hrs by MTT assay; assay type: functional, cell-based; conditions: MCF7, 72 h; in short: as §3
DU-145 [11] = experiment: Induction of apoptosis in human DU145 cells assessed as early apoptotic cells at 5 uM after 24 hrs in presence of TRAIL by Annexin V-FITC/propidium iodide staining-based high content screening assay (reference value: 0.3%); assay type: functional; in short: as §4
MGC-803 = experiment: Antiproliferative activity against human MGC803 cells after 72 hrs by MTT assay; assay type: functional, cell-based; conditions: MGC-803, 72 h; in short: as §3
DU-145 [12] = experiment: Induction of apoptosis in human DU145 cells assessed as viable cells at 5 uM after 24 hrs in presence of TRAIL by Annexin V-FITC/propidium iodide staining-based high content screening assay (reference value: 97.9%); assay type: functional; conditions: DU-145, 24 h, read-out: Activity; in short: as §4
DU-145 [13] = experiment: Induction of apoptosis in human DU145 cells assessed as increase in caspase-3/7 activity at 2.5 to 10 uM after 24 hrs by Caspase-Glo 3/7 assay; assay type: functional, cell-based; in short: as §5
DU-145 [14] = experiment: Induction of apoptosis in human DU145 cells assessed as necrotic cells at 5 uM after 24 hrs by Annexin V-FITC/propidium iodide staining-based high content screening assay (reference value: 1.6%); assay type: functional; in short: as §4
DU-145 [15] = experiment: Growth inhibition of human DU145 cells at 2.5 uM by MTT assay; assay type: functional, cell-based; conditions: TDE = time-dependent effect; in short: as §1
DU-145 [16] = experiment: Induction of apoptosis in human DU145 cells assessed as late apoptotic cells at 5 uM after 24 hrs by Annexin V-FITC/propidium iodide staining-based high content screening assay (reference value: 0.2%); assay type: functional; in short: as §4
DU-145 [17] = experiment: Induction of apoptosis in human DU145 cells assessed as formation of apoptotic bodies at 5 uM after 24 hrs in presence of TRAIL by Hoechst 33258 staining-based fluorescence microscopic analysis; assay type: functional, cell-based; in short: as §2
DU-145 [18] = experiment: Induction of apoptosis in human DU145 cells assessed as chromatin shrinkage at 5 uM after 24 hrs by Hoechst 33258 staining-based fluorescence microscopic analysis; assay type: functional, cell-based; in short: as §2
DU-145 [19] = experiment: Induction of apoptosis in human DU145 cells assessed as late apoptotic cells at 5 uM after 24 hrs in presence of TRAIL by Annexin V-FITC/propidium iodide staining-based high content screening assay (reference value: 0.2%); assay type: functional; in short: as §4
DU-145 [20] = experiment: Induction of apoptosis in human DU145 cells assessed as chromatin shrinkage at 5 uM after 24 hrs in presence of TRAIL by Hoechst 33258 staining-based fluorescence microscopic analysis; assay type: functional, cell-based; in short: as §2
DU-145 [21] = experiment: Inhibition of colony formation in human DU145 cells after 21 days by crystal violet staining-based assay; assay type: functional, cell-based
In short: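 DU145 seeded 4000/well, grown 4 days, then medium with compound at various concentrations for 21 days; PBS washed, fixed in 4% paraformaldehyde, stained with 0.1% crystal violet; colonies (>10 cells) counted; inhibition = (1 − treated/control colonies) × 100%.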

DU-145 [22] = experiment: Induction of apoptosis in human DU145 cells assessed as cell rounding at 10 uM after 24 hrs in presence of TRAIL by Hoechst 33258 staining-based fluorescence microscopic analysis; assay type: functional; in short: as §2
DU-145 [23] = experiment: Induction of apoptosis in human DU145 cells assessed as chromatin shrinkage at 10 uM after 24 hrs by Hoechst 33258 staining-based fluorescence microscopic analysis; assay type: functional, cell-based; in short: as §2
DU-145 [24] = experiment: Induction of apoptosis in human DU145 cells assessed as necrotic cells at 10 uM after 24 hrs by Annexin V-FITC/propidium iodide staining-based high content screening assay (reference value: 1.6%); assay type: functional; in short: as §4
DU-145 [25] = experiment: Induction of apoptosis in human DU145 cells assessed as viable cells at 10 uM after 24 hrs by Annexin V-FITC/propidium iodide staining-based high content screening assay (reference value: 97.9%); assay type: functional; conditions: DU-145, 24 h, read-out: Activity; in short: as §4
DU-145 [26] = experiment: Induction of apoptosis in human DU145 cells assessed as early apoptotic cells at 10 uM after 24 hrs in presence of TRAIL by Annexin V-FITC/propidium iodide staining-based high content screening assay (reference value: 0.3%); assay type: functional; in short: as §4
DU-145 [27] = experiment: Growth inhibition of human DU145 cells at 5 uM after 24 to 48 hrs by MTT assay; assay type: functional, cell-based; in short: as §1
DU-145 [28] = experiment: Induction of apoptosis in human DU145 cells assessed as viable cells at 10 uM after 24 hrs in presence of TRAIL by Annexin V-FITC/propidium iodide staining-based high content screening assay (reference value: 97.9%); assay type: functional; conditions: DU-145, 24 h, read-out: Activity; in short: as §4
DU-145 [29] = experiment: Induction of apoptosis in human DU145 cells assessed as increase in caspase-3/7 activity at 10 to 50 uM after 24 hrs by Caspase-Glo 3/7 assay; assay type: functional, cell-based; in short: as §5
DU-145 [30] = experiment: Induction of apoptosis in human DU145 cells assessed as early apoptotic cells at 10 uM after 24 hrs by Annexin V-FITC/propidium iodide staining-based high content screening assay (reference value: 0.3%); assay type: functional; in short: as §4
DU-145 [31] = experiment: Induction of apoptosis in human DU145 cells assessed as formation of apoptotic bodies at 10 uM after 24 hrs in presence of TRAIL by Hoechst 33258 staining-based fluorescence microscopic analysis; assay type: functional, cell-based; in short: as §2
DU-145 [32] = experiment: Induction of apoptosis in human DU145 cells assessed as late apoptotic cells at 10 uM after 24 hrs in presence of TRAIL by Annexin V-FITC/propidium iodide staining-based high content screening assay (reference value: 0.2%); assay type: functional; in short: as §4
DU-145 [33] = experiment: Induction of apoptosis in human DU145 cells assessed as late apoptotic cells at 10 uM after 24 hrs by Annexin V-FITC/propidium iodide staining-based high content screening assay (reference value: 0.2%); assay type: functional; in short: as §4
DU-145 [34] = experiment: Induction of apoptosis in human DU145 cells assessed as chromatin shrinkage at 10 uM after 24 hrs in presence of TRAIL by Hoechst 33258 staining-based fluorescence microscopic analysis; assay type: functional, cell-based; in short: as §2
DU-145 [35] = experiment: Growth inhibition of human DU145 cells at 5 uM by MTT assay; assay type: functional, cell-based; conditions: TDE = time-dependent effect; in short: as §1
DU-145 [36] = experiment: Growth inhibition of human DU145 cells at 5 uM after 72 hrs in presence of TRAIL by MTT assay relative to control; assay type: functional; conditions: DU-145, 72 h, read-out: GI; in short: as §1
DU-145 [37] = experiment: Induction of apoptosis in human DU145 cells assessed as necrotic cells at 10 uM after 24 hrs in presence of TRAIL by Annexin V-FITC/propidium iodide staining-based high content screening assay (reference value: 1.6%); assay type: functional; in short: as §4
DU-145 [38] = experiment: Induction of apoptosis in human DU145 cells assessed as formation of apoptotic bodies at 10 uM after 24 hrs by Hoechst 33258 staining-based fluorescence microscopic analysis; assay type: functional, cell-based; in short: as §2
DU-145 [39] = experiment: Induction of apoptosis in human DU145 cells assessed as cell rounding at 10 uM after 24 hrs by Hoechst 33258 staining-based fluorescence microscopic analysis; assay type: functional; in short: as §2
DU-145 [40] = experiment: Induction of apoptosis in human DU145 cells assessed as increase in caspase-3/7 activity at 10 uM after 24 hrs in presence of TRAIL by Caspase-Glo 3/7 assay relative to control; assay type: functional; in short: as §5

O=C(COc1ccc(C(=O)/C=C/c2ccccc2Cl)cc1)N[C@H]1CCOC1=O
Activity (DU-145 [1]): Active | Activity (DU-145 [2]): Active | Activity (DU-145 [3]): Active | Activity (DU-145 [4]): Active | IC50 (PC-3): 4.61 µM | Activity (DU-145 [5]): 0.1% | IC50 (DU-145 [6]): 3.24 µM | Activity (DU-145 [7]): 6.4% | fold change (FC) (DU-145 [8]): 3 | inhibition of growth at 2.5 µM (DU-145 [9]): 50% | viability at 5 µM (DU-145 [10]): 90.1% | IC50 (MCF7): 17.4 µM | Activity (DU-145 [11]): 13.4% | IC50 (MGC-803): 27.1 µM | viability at 5 µM (DU-145 [12]): 84.8% | Activity (DU-145 [13]): Active | Activity (DU-145 [14]): 1.7% | growth inhibition (GI) (DU-145 [15]): Tde | Activity (DU-145 [16]): 1.7% | Activity (DU-145 [17]): Active | Activity (DU-145 [18]): Active | Activity (DU-145 [19]): 1.7% | Activity (DU-145 [20]): Active | inhibition (DU-145 [21]): Dose-dependent effect

CCCCCCCCCC(=O)CC(=O)N[C@H]1CCOC1=O
Activity (DU-145 [22]): Active | Activity (DU-145 [23]): Active | Activity (DU-145 [24]): 0.5% | viability at 10 µM (DU-145 [25]): 89.2% | Activity (DU-145 [26]): 12.2% | IC50 (PC-3): 22.5 µM | IC50 (DU-145 [6]): 19.3 µM | Activity (DU-145 [27]): Active | viability at 10 µM (DU-145 [28]): 77.9% | IC50 (MCF7): 26.2 µM | IC50 (MGC-803): 29.5 µM | Activity (DU-145 [29]): Active | Activity (DU-145 [30]): 9.2% | Activity (DU-145 [31]): Active | Activity (DU-145 [32]): 9.7% | Activity (DU-145 [33]): 1.1% | Activity (DU-145 [34]): Active | growth inhibition (GI) (DU-145 [35]): Tde | inhibition of growth at 5 µM (DU-145 [36]): 20% | Activity (DU-145 [37]): 0.2% | Activity (DU-145 [38]): Active | Activity (DU-145 [39]): Active | inhibition (DU-145 [21]): Dose-dependent effect | fold change (FC) (DU-145 [40]): 2
